Reference: ChEMBL document CHEMBL1250436, “Evaluation of N-substitution in 6,7-benzomorphan compounds” (Bioorg Med Chem, 2010)

Legend:
[1] = target: Mu-type opioid receptor (Rattus norvegicus, UniProt P33535); assay: Displacement of [3H]DAMGO from Sprague-Dawley rat mu opioid receptor by liquid scintillation counting
[2] = target: Delta-type opioid receptor (Rattus norvegicus, UniProt P33533); assay: Displacement of [3H]DPDPE from Sprague-Dawley rat delta opioid receptor by liquid scintillation counting
[3] = target: Kappa-type opioid receptor (Cavia porcellus, UniProt P41144); assay: Displacement of [3H]U69593 from […] kappa opioid receptor in guinea pig cerebella by liquid scintillation counting
[4] = Selectivity ratio of Ki for kappa opioid receptor in guinea pig cerebella to Ki for mu opioid receptor in Sprague-Dawley rat brain
[5] = species: Rattus norvegicus; assay: Selectivity ratio of Ki for delta opioid receptor in Sprague-Dawley rat brain to Ki for mu opioid receptor in Sprague-Dawley rat brain
[6] = test system: Rattus norvegicus; assay: Antinociceptive activity in sc dosed Sprague-Dawley rat assessed as thermal-stimulus-induced tail flick latency after 100 mins; assay type: functional
Outline: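 Male Sprague–Dawley rats (180–200 g) habituated the day before. Radiant-heat IR on lower third of tail. Basal latency 3–4 s, mean of three readings 5 min apart. Cut-off 10 s. Compound given sc, and latencies read at 20, 40, 60, 80 and 100 min. Blinded. ED50 from linear regression of dose–effect, with 95% confidence limits.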

[7] = target: T1, Delta-type opioid receptor (Homo sapiens, UniProt P41143); assay: Agonist activity at delta opioid expressed in HEK293 cells assessed as inhibition of forskolin-stimulated cAMP accumulation at 1 pM to 10 uM relative to control; assay type: functional, cell-based
[8] = target: T1, Delta-type opioid receptor; assay: Agonist activity at delta opioid expressed in HEK293 cells assessed as inhibition of forskolin-stimulated cAMP accumulation; assay type: functional, cell-based
[9] = target: T2, Mu-type opioid receptor (Homo sapiens, UniProt P35372); assay: Agonist activity at mu opioid expressed in HEK293 cells assessed as inhibition of forskolin-stimulated cAMP accumulation at 1 pM to 10 uM relative to control; assay type: functional, cell-based
[10] = target: T2, Mu-type opioid receptor; assay: Agonist activity at mu opioid expressed in HEK293 cells assessed as inhibition of forskolin-stimulated cAMP accumulation; assay type: functional, cell-based

Delta-type opioid receptor (Rattus norvegicus, UniProt P33533), sequence (P33533 whole entry): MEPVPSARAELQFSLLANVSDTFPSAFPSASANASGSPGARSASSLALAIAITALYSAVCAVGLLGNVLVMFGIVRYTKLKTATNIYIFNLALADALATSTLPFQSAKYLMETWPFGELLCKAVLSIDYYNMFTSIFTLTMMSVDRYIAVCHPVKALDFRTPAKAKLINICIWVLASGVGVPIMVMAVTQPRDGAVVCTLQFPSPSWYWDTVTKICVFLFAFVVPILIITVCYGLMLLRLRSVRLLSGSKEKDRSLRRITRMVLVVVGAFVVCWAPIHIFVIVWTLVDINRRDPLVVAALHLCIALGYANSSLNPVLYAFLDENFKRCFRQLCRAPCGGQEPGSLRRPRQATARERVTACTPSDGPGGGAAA
Kappa-type opioid receptor, sequence (P41144 whole entry): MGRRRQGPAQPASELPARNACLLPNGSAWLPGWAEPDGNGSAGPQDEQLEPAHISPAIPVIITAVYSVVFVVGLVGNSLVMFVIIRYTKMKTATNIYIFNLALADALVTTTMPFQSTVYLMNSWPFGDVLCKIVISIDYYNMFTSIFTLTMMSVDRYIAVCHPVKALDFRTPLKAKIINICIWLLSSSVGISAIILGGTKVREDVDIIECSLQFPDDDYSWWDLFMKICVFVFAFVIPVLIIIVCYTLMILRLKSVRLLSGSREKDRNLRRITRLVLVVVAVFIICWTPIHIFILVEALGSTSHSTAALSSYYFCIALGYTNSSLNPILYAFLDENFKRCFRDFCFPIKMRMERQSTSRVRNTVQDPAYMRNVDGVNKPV
Mu-type opioid receptor (Rattus norvegicus, UniProt P33535), sequence (P33535 whole entry): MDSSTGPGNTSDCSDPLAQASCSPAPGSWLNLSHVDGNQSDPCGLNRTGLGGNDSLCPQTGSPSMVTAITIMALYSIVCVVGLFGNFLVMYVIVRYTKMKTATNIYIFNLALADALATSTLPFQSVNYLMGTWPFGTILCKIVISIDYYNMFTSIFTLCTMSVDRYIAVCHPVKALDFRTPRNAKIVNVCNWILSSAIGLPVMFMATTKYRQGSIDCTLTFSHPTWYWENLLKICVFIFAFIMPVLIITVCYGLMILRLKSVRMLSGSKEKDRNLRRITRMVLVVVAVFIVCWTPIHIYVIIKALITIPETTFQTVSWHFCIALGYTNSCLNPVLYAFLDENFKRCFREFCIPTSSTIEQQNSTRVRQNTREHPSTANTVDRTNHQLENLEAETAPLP
T2 sequence (P35372 whole entry): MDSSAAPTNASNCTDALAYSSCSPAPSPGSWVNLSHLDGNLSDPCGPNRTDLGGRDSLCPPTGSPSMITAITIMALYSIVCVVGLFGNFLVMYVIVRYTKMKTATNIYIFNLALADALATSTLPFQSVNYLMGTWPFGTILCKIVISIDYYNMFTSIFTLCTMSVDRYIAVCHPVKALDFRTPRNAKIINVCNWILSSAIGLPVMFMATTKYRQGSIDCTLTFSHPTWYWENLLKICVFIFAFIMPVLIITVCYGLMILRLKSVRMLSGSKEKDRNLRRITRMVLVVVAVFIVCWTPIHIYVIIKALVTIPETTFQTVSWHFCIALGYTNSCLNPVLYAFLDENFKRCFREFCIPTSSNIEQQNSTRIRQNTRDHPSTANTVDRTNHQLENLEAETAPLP
T1 sequence (P41143 whole entry): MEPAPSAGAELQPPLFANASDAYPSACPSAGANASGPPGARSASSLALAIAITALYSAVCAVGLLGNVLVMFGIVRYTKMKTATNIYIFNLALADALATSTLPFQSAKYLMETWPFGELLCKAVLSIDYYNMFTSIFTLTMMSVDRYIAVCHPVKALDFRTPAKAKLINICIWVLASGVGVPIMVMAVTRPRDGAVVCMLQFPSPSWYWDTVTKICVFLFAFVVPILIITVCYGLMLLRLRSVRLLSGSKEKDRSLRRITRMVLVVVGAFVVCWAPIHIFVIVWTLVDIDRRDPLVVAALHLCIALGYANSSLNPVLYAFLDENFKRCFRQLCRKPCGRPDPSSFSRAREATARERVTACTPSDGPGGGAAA

SMILES	Ki [1] [nM]	Ki [2] [nM]	Ki [3] [nM]	Ratio Ki [4]	Ratio Ki [5]	ED50 [6] [mg/kg]	Imax [7] [%]	IC50 [8] [nM]	Imax [9] [%]	IC50 [10] [nM]
C[C@H]1CN(CC(=O)NC2CCCCC2)[C@@H]2Cc3ccc(O)cc3[C@]1(C)C2	2930	> 5000	612	0.2	> 1.7					
C[C@H]1CN(CCC(=O)NC2CCCCC2)[C@@H]2Cc3ccc(O)cc3[C@]1(C)C2	56	> 5000	501	8.9	> 89.2					
C[C@H]1CN(CCC(=O)Nc2ccccc2)[C@@H]2Cc3ccc(O)cc3[C@]1(C)C2	0.83	29.1	110	132	33.8	2.03	83	12	73	4.8
CN1CC[C@]23c4c5ccc(O)c4O[C@H]2[C@@H](O)C=C[C@H]3[C@H]1C5 [MORPHINE]						2.7				
C[C@H]1CN(CCC(=O)NCc2ccccc2)[C@@H]2Cc3ccc(O)cc3[C@]1(C)C2	105	> 5000	237	2.2	> 47.6					
C[C@H]1CN(CC(=O)N(C)c2ccccc2)[C@@H]2Cc3ccc(O)cc3[C@]1(C)C2	1370	> 5000	339	0.24	> 3.6					
C[C@H]1CN(CCC(=O)NC(C)(C)C)[C@@H]2Cc3ccc(O)cc3[C@]1(C)C2	372	> 5000	422	1.1	> 13.4					
CCN(C(=O)CCN1C[C@H](C)[C@@]2(C)C[C@H]1Cc1ccc(O)cc12)c1ccccc1	136	> 5000	70	0.51	> 36.7					
CCN(C(=O)CN1C[C@H](C)[C@@]2(C)C[C@H]1Cc1ccc(O)cc12)c1ccccc1	1120	> 5000	335	0.29	> 4.4					
C[C@H]1CN(CCC(=O)N(C)c2ccccc2)[C@@H]2Cc3ccc(O)cc3[C@]1(C)C2	65	> 5000	261	4	> 76.9					
C[C@H]1CN(CCC(=O)NCC2CCCCC2)[C@@H]2Cc3ccc(O)cc3[C@]1(C)C2	107	> 5000	134	1.2	> 46.7					
C[C@H]1CN(CC(=O)Nc2ccccc2)[C@@H]2Cc3ccc(O)cc3[C@]1(C)C2	722	> 5000	> 5000	> 6.9	> 6.9					
C[C@@H](NC(=O)[C@@H](N)Cc1ccc(O)cc1)C(=O)NCC(=O)N(C)[C@@H](Cc1ccccc1)C(=O)NCCO [DAMGO]		2670	> 5000							
